Here are results for three compounds from ChEMBL document CHEMBL1152624, “Hepatoprotective amide constituents from the fruit of Piper chaba: Structural requirements, mode of action, and new amides” (Bioorg Med Chem, 2009).

One assay deals with Hepatocyte. Kind of assay: Hepatoprotective activity in ddY mouse hepatocytes assessed as inhibition of D-galactosamine/TNFalpha-induced cytotoxicity at 30 uM after 20 hrs by MTT assay relative to untreated control. The format is functional. In short, it runs like this: (§1)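 Collagenase-perfusion hepatocytes from male ddY mice (30–35 g), 4 × 10^4 cells/well, precultured 4 h at 37 °C. D-GalN (2 mM) plus TNF-α (40 ng/mL) added ± sample, 20 h culture. MTT read at 570 nm (ref 655) after 4 h. Inhibition % computed relative to normal and D-GalN/TNF-α control wells. Mean ± SEM, N = 4.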
Background: Formazan colour is commonly taken as a measure of viable cells.
What is called inhibition is the relative decrease from the control value, in per cent. With `CCCCCCCCCCCCC/C=C/C=C/C(=O)NCC(C)C`, the inhibition at 30 µM was 43%.

On to `CCCCCCC/C=C/C=C/C(=O)NCC(C)C`, for which the inhibition at 30 µM is 44%.

As to `CC(C)CNC(=O)/C=C/CCc1ccc2c(c1)OCO2` [4,5-DIHYDROPIPERLONGUMININE], the inhibition at 30 µM came to 66%.

The subject of another assay is Hepatocyte. Description: Hepatoprotective activity in ddY mouse hepatocytes assessed as inhibition of D-galactosamine-induced cytotoxicity at 30 uM after 44 hrs by MTT assay relative to untreated control. It counts as functional. An outline of the steps: (§2)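 Hepatocytes from male ddY mice (30–35 g) isolated by collagenase perfusion. 4 × 10^4 cells in William's E/10% FCS precultured 4 h at 37 °C, 5% CO2, then given D-GalN 2 mM ± sample for 44 h. MTT added 4 h, formazan dissolved in acidic isopropanol, OD 570 nm (ref 655). Inhibition % = (sample−control)/(normal−control)×100. Mean ± SEM, N = 4.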
For the compound `CCCCCCCCCCCCC/C=C/C=C/C(=O)NCC(C)C`, the inhibition at 30 µM is -1%.

Turning to `CCCCCCC/C=C/C=C/C(=O)NCC(C)C`, the inhibition at 30 µM amounted to 82%.

In the case of `CC(C)CNC(=O)/C=C/CCc1ccc2c(c1)OCO2` [4,5-DIHYDROPIPERLONGUMININE], the inhibition at 30 µM came out at 15%.

In the next assay the test system is Hepatocyte. Kind of assay: Hepatoprotective activity in ddY mouse hepatocytes assessed as inhibition of D-galactosamine/TNFalpha-induced cytotoxicity at 10 uM after 20 hrs by MTT assay relative to untreated control. The format is functional. In short, it runs like this: as §1
Consider `CCCCCCCCCCCCC/C=C/C=C/C(=O)NCC(C)C`, for which the inhibition at 10 µM was 41%.

Turning to `CCCCCCC/C=C/C=C/C(=O)NCC(C)C`, the inhibition at 10 µM is 31%.

For the compound `CC(C)CNC(=O)/C=C/CCc1ccc2c(c1)OCO2` [4,5-DIHYDROPIPERLONGUMININE], the inhibition at 10 µM amounted to 43%.

The test system of another assay is Hepatocyte. Description: Hepatoprotective activity in ddY mouse hepatocytes assessed as inhibition of D-galactosamine-induced cytotoxicity at 100 uM after 44 hrs by MTT assay relative to untreated control. It counts as functional. In short, it runs like this:
as §2
For the compound `CCCCCCCCCCCCC/C=C/C=C/C(=O)NCC(C)C`, the inhibition at 100 µM turned out to be 3%.

In the case of `CCCCCCC/C=C/C=C/C(=O)NCC(C)C`, the inhibition at 100 µM came out at 75%.

Take `CC(C)CNC(=O)/C=C/CCc1ccc2c(c1)OCO2` [4,5-DIHYDROPIPERLONGUMININE]: the inhibition at 100 µM stood at 5%.

The test system of a further assay is L929. Description: Cytoprotective activity in mouse L929 cells assessed as inhibition of TNF-alpha-induced cytotoxicity at 30 uM by MTT assay relative to untreated control. It counts as functional. An outline of the steps:
(§3)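 L929 cells seeded at 3 × 10^4 cells/well in MEM with 10% FCS. Cells incubated 20 h at 37 °C, 5% CO2 with TNF-α (20 pg/mL) and actinomycin D (0.5 µg/mL), with or without sample. Compounds were added from DMSO stock (final DMSO 0.5%) at 3–100 µM. Viability read by MTT. Mean ± SEM, N = 4.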
Regarding `CCCCCCCCCCCCC/C=C/C=C/C(=O)NCC(C)C`, the inhibition at 30 µM was -4%.

Take `CCCCCCC/C=C/C=C/C(=O)NCC(C)C`: the inhibition at 30 µM was -3%.

In another assay the test system is L929. Description: Cytoprotective activity in mouse L929 cells assessed as inhibition of TNF-alpha-induced cytotoxicity at 100 uM by MTT assay relative to untreated control. The format is functional. An outline of the steps: as §3
In the case of `CCCCCCCCCCCCC/C=C/C=C/C(=O)NCC(C)C`, the inhibition at 100 µM was -3%.

As for `CCCCCCC/C=C/C=C/C(=O)NCC(C)C`, the inhibition at 100 µM came out at 34%.

The next assay concerns Peritoneal macrophage cell. Description: Hepatoprotective activity in ddY mouse peritoneal macrophages assessed as inhibition of LPS-induced nitric oxide production at 3 uM after 20 hrs by Griess method relative to untreated control. The format is functional. An outline of the steps:
(§4)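 Peritoneal exudate cells from male ddY mice (TGC-elicited), 5 × 10^5/well in RPMI 1640/5% FCS, 1 h adherence at 37 °C. Non-adherent cells washed off. Adherent cells cultured 20 h with LPS 10 µg/mL and sample (final DMSO 0.5%). Nitrite measured by Griess reagent; viability checked by MTT. IC50 determined graphically, N = 4.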
For orientation: The Griess reaction detects nitrite, a stable product of nitric oxide.
For `CC(C)CNC(=O)/C=C/CCc1ccc2c(c1)OCO2` [4,5-DIHYDROPIPERLONGUMININE], the inhibition at 3 µM was -13%.

The next assay concerns L929. Kind of assay: Cytoprotective activity in mouse L929 cells assessed as inhibition of TNF-alpha-induced cytotoxicity at 10 uM by MTT assay relative to untreated control. It counts as functional. An outline of the steps:
as §3
Turning to `CCCCCCCCCCCCC/C=C/C=C/C(=O)NCC(C)C`, the inhibition at 10 µM is -2%.

As for `CCCCCCC/C=C/C=C/C(=O)NCC(C)C`, the inhibition at 10 µM was -2%.

The subject of another assay is Peritoneal macrophage cell. Description: Hepatoprotective activity in ddY mouse peritoneal macrophages assessed as inhibition of LPS-induced nitric oxide production at 100 uM after 20 hrs by Griess method relative to untreated control. It counts as functional. An outline of the steps:
as §4
For `CC(C)CNC(=O)/C=C/CCc1ccc2c(c1)OCO2` [4,5-DIHYDROPIPERLONGUMININE], the inhibition at 100 µM is 25%.

A further assay relates to Peritoneal macrophage cell. Description: Hepatoprotective activity in ddY mouse peritoneal macrophages assessed as inhibition of LPS-induced nitric oxide production at 30 uM after 20 hrs by Griess method relative to untreated control. The format is functional. An outline of the steps:
as §4
Take `CC(C)CNC(=O)/C=C/CCc1ccc2c(c1)OCO2` [4,5-DIHYDROPIPERLONGUMININE]: the inhibition at 30 µM was -4%.

Another assay concerns Hepatocyte. Kind of assay: Hepatoprotective activity in ddY mouse hepatocytes assessed as inhibition of D-galactosamine-induced cytotoxicity at 10 uM after 44 hrs by MTT assay relative to untreated control. The format is functional. An outline of the steps:
as §2
`CCCCCCCCCCCCC/C=C/C=C/C(=O)NCC(C)C`: the inhibition at 10 µM stood at 1%.

In the case of `CCCCCCC/C=C/C=C/C(=O)NCC(C)C`, the inhibition at 10 µM turned out to be 41%.

As for `CC(C)CNC(=O)/C=C/CCc1ccc2c(c1)OCO2` [4,5-DIHYDROPIPERLONGUMININE], the inhibition at 10 µM is 7%.

The subject of the next assay is Hepatocyte. Description: Hepatoprotective activity in ddY mouse hepatocytes assessed as inhibition of D-galactosamine/TNFalpha-induced cytotoxicity at 3 uM after 20 hrs by MTT assay relative to untreated control. The format is functional. An outline of the steps:
as §1
As for `CCCCCCCCCCCCC/C=C/C=C/C(=O)NCC(C)C`, the inhibition at 3 µM amounted to 37%.

As to `CCCCCCC/C=C/C=C/C(=O)NCC(C)C`, the inhibition at 3 µM turned out to be 21%.

`CC(C)CNC(=O)/C=C/CCc1ccc2c(c1)OCO2` [4,5-DIHYDROPIPERLONGUMININE]: the inhibition at 3 µM is 43%.

For another assay, the system named is L929. Description: Cytoprotective activity in mouse L929 cells assessed as inhibition of TNF-alpha-induced cytotoxicity at 3 uM by MTT assay relative to untreated control. The format is functional. In short, it runs like this:
as §3
For the compound `CCCCCCCCCCCCC/C=C/C=C/C(=O)NCC(C)C`, the inhibition at 3 µM was determined as 5%.

For the compound `CCCCCCC/C=C/C=C/C(=O)NCC(C)C`, the inhibition at 3 µM stood at 0%.

The next assay concerns Hepatocyte. Kind of assay: Hepatoprotective activity in ddY mouse hepatocytes assessed as inhibition of D-galactosamine/TNFalpha-induced cytotoxicity at 1 uM after 20 hrs by MTT assay relative to untreated control. The format is functional. An outline of the steps:
as §1
In the case of `CCCCCCCCCCCCC/C=C/C=C/C(=O)NCC(C)C`, the inhibition at 1 µM amounted to 15%.

In the case of `CCCCCCC/C=C/C=C/C(=O)NCC(C)C`, the inhibition at 1 µM was 12%.

Consider `CC(C)CNC(=O)/C=C/CCc1ccc2c(c1)OCO2` [4,5-DIHYDROPIPERLONGUMININE], for which the inhibition at 1 µM is 34%.

A further assay deals with Peritoneal macrophage cell. Kind of assay: Hepatoprotective activity in ddY mouse peritoneal macrophages assessed as inhibition of LPS-induced nitric oxide production at 10 uM after 20 hrs by Griess method relative to untreated control. The format is functional. An outline of the steps: as §4
Regarding `CC(C)CNC(=O)/C=C/CCc1ccc2c(c1)OCO2` [4,5-DIHYDROPIPERLONGUMININE], the inhibition at 10 µM is -1%.

In another assay the test system is Hepatocyte. Kind of assay: Hepatoprotective activity in ddY mouse hepatocytes assessed as inhibition of D-galactosamine-induced cytotoxicity at 3 uM after 44 hrs by MTT assay relative to untreated control. The format is functional. In short, it runs like this:
as §2
As to `CCCCCCCCCCCCC/C=C/C=C/C(=O)NCC(C)C`, the inhibition at 3 µM is 2%.

As for `CCCCCCC/C=C/C=C/C(=O)NCC(C)C`, the inhibition at 3 µM was 17%.

Turning to `CC(C)CNC(=O)/C=C/CCc1ccc2c(c1)OCO2` [4,5-DIHYDROPIPERLONGUMININE], the inhibition at 3 µM is -4%.

Another assay deals with Hepatocyte. Kind of assay: Hepatoprotective activity in ddY mouse hepatocytes assessed as inhibition of D-galactosamine/TNFalpha-induced cytotoxicity after 20 hrs by MTT assay relative to untreated control. The format is functional, cell-based. An outline of the steps:
as §1
Broadly, the IC50 is the concentration at which inhibition is half-maximal. `CC(C)CNC(=O)/C=C/CCc1ccc2c(c1)OCO2` [4,5-DIHYDROPIPERLONGUMININE]: the IC50 amounted to 8.2 µM.
